Data: ChEMBL document CHEMBL4257575, “Discovery of Novel Flavonoid Dimers To Reverse Multidrug Resistance Protein 1 (MRP1, ABCC1) Mediated Drug Resistance in Cancers Using a High Throughput Platform with "Click Chemistry"” (J Med Chem, 2018)

Tested on: MRP1
Test: in vitro
Details: mouse, L929 cells (IC50) versus 2008/MRP1 cells (EC50)

Row | SMILES | selectivity ratio
1 | O=c1cc(-c2ccccc2)oc2cc(OCCCc3cn(CCOCCOCCOc4ccc(-c5cc(=O)c6cc(F)ccc6o5)cc4)nn3)ccc12 | > 1050
2 | O=c1cc(-c2ccc(OCCOCCn3cc(CCCOc4ccc5c(=O)cc(-c6ccccc6)oc5c4)nn3)cc2)oc2ccccc12 | > 662
3 | O=c1cc(-c2ccccc2)oc2cc(OCCOCc3cn(CCOCCOCCOc4ccc(-c5oc6ccccc6c(=O)c5OCc5ccccc5)cc4)nn3)ccc12 | > 518
4 | Cc1ccc2oc(-c3ccc(OCCCCc4cn(CCOCCOCCOc5ccc(-c6cc(=O)c7cc(C)ccc7o6)cc5)nn4)cc3)cc(=O)c2c1 | > 365
5 | O=c1cc(-c2ccccc2)oc2cc(OCCCc3cn(CCOCCOc4ccc5c(=O)cc(-c6ccccc6)oc5c4)nn3)ccc12 | > 336
6 | Cc1ccc2oc(-c3ccc(OCCCCc4cn(CCOCCOCCOc5ccc(-c6cc(=O)c7cc(F)ccc7o6)cc5)nn4)cc3)cc(=O)c2c1 | > 461
7 | O=c1cc(-c2ccc(OCCCc3cn(CCOCCOc4ccc(-c5cc(=O)c6ccccc6o5)cc4)nn3)cc2)oc2ccccc12 | 531
8 | Cc1ccc2oc(-c3ccc(OCCCCc4cn(CCOCCOc5ccc(-c6cc(=O)c7cc(F)ccc7o6)cc5)nn4)cc3)cc(=O)c2c1 | > 400

Tested on: not listed separately
Test: Cytotoxicity against human 2008/MRP1 cells assessed as cell survival at 2 uM after 5 days by MTS assay relative to control
Assay type: cell-based
Details: read-out: Survival

Row | SMILES | viability at 120 h, 2 µM
9 | O=c1cc(-c2ccccc2)oc2cc(OCCCc3cn(CCOCCOCCOc4ccc(-c5cc(=O)c6cc(F)ccc6o5)cc4)nn3)ccc12 | 88%
10 | O=c1cc(-c2ccc(OCCOCCn3cc(CCCOc4ccc5c(=O)cc(-c6ccccc6)oc5c4)nn3)cc2)oc2ccccc12 | 92%
11 | O=c1cc(-c2ccccc2)oc2cc(OCCOCc3cn(CCOCCOCCOc4ccc(-c5oc6ccccc6c(=O)c5OCc5ccccc5)cc4)nn3)ccc12 | 95%
12 | Cc1ccc2oc(-c3ccc(OCCCCc4cn(CCOCCOCCOc5ccc(-c6cc(=O)c7cc(C)ccc7o6)cc5)nn4)cc3)cc(=O)c2c1 | 100%
13 | O=c1cc(-c2ccccc2)oc2cc(OCCCc3cn(CCOCCOc4ccc5c(=O)cc(-c6ccccc6)oc5c4)nn3)ccc12 | 98%
14 | Cc1ccc2oc(-c3ccc(OCCCCc4cn(CCOCCOCCOc5ccc(-c6cc(=O)c7cc(F)ccc7o6)cc5)nn4)cc3)cc(=O)c2c1 | 100%
15 | O=c1cc(-c2ccc(OCCCc3cn(CCOCCOc4ccc(-c5cc(=O)c6ccccc6o5)cc4)nn3)cc2)oc2ccccc12 | 81%
16 | Cc1ccc2oc(-c3ccc(OCCCCc4cn(CCOCCOc5ccc(-c6cc(=O)c7cc(F)ccc7o6)cc5)nn4)cc3)cc(=O)c2c1 | 99%

Target: T1, Multidrug resistance-associated protein 1 (Homo sapiens, UniProt P33527)
T1 sequence (P33527 whole entry): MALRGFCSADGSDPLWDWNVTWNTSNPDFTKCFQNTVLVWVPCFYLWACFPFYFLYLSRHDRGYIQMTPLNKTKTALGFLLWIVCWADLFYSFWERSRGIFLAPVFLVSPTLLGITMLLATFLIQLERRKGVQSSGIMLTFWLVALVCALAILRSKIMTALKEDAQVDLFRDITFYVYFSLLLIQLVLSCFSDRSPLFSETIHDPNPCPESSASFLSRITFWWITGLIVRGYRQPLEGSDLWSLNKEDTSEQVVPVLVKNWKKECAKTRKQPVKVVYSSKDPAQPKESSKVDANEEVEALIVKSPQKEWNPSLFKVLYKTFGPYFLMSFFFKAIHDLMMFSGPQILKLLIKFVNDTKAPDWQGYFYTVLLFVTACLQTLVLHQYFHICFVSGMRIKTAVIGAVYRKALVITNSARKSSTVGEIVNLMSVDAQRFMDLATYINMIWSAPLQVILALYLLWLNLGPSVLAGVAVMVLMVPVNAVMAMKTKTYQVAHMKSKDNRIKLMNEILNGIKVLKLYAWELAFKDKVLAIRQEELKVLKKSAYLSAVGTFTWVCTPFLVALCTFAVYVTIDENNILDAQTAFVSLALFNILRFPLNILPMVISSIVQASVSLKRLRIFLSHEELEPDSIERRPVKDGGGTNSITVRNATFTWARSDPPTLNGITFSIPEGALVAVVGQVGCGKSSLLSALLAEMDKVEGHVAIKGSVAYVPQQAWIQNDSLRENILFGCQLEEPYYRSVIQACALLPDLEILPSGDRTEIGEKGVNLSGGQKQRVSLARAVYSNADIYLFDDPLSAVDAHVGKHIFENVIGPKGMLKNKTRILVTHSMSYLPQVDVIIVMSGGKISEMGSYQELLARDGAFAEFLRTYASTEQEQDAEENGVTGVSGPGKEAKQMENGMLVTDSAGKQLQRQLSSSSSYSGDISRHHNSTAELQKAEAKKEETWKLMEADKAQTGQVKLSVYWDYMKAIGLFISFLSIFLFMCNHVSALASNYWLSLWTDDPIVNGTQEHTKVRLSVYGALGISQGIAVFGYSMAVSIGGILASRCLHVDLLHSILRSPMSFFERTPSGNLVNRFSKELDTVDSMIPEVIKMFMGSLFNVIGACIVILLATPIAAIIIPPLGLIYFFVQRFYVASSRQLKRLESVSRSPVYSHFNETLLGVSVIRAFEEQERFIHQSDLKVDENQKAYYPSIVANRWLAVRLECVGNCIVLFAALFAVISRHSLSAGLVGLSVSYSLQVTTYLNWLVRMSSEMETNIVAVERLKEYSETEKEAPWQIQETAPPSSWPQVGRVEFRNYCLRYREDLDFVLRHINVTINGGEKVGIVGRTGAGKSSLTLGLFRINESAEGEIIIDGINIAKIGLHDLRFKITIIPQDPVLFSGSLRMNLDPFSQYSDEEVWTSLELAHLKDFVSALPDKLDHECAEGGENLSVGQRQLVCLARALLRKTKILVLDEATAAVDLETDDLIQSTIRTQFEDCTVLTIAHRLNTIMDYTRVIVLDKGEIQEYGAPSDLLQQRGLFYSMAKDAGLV
Test: Inhibition of MRP1 in human 2008/MRP1 cells assessed as potentiation of doxorubicin-induced cytotoxicity by measuring cell survival at 1 uM after 5 days by MTS assay relative to control
Assay type: cell-based
Details: 120 h
Procedure, shortened: (§1)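 2008/MRP1 cells (retroviral human MRP1 transfectant; RPMI 1640, 10% FBS) at 4,000 per well, with 100 nM doxorubicin plus crude, unpurified click products in DMSO: 2 µM in the primary screen, 1 µM in the secondary. Incubated 5 days at 37 °C. MTS/PMS added for 2 h at 37 °C, absorbance read at 490 nm. % survival is relative to wells without DOX or product. Run in triplicate, at least three experiments.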

Row | SMILES | Survival
17 | O=c1cc(-c2ccccc2)oc2cc(OCCCc3cn(CCOCCOCCOc4ccc(-c5cc(=O)c6cc(F)ccc6o5)cc4)nn3)ccc12 | 49%
18 | O=c1cc(-c2ccc(OCCOCCn3cc(CCCOc4ccc5c(=O)cc(-c6ccccc6)oc5c4)nn3)cc2)oc2ccccc12 | 30%
19 | O=c1cc(-c2ccccc2)oc2cc(OCCOCc3cn(CCOCCOCCOc4ccc(-c5oc6ccccc6c(=O)c5OCc5ccccc5)cc4)nn3)ccc12 | 48%
20 | Cc1ccc2oc(-c3ccc(OCCCCc4cn(CCOCCOCCOc5ccc(-c6cc(=O)c7cc(C)ccc7o6)cc5)nn4)cc3)cc(=O)c2c1 | 50%
21 | O=c1cc(-c2ccccc2)oc2cc(OCCCc3cn(CCOCCOc4ccc5c(=O)cc(-c6ccccc6)oc5c4)nn3)ccc12 | 49%
22 | Cc1ccc2oc(-c3ccc(OCCCCc4cn(CCOCCOCCOc5ccc(-c6cc(=O)c7cc(F)ccc7o6)cc5)nn4)cc3)cc(=O)c2c1 | 41%
23 | O=c1cc(-c2ccc(OCCCc3cn(CCOCCOc4ccc(-c5cc(=O)c6ccccc6o5)cc4)nn3)cc2)oc2ccccc12 | 51%
24 | Cc1ccc2oc(-c3ccc(OCCCCc4cn(CCOCCOc5ccc(-c6cc(=O)c7cc(F)ccc7o6)cc5)nn4)cc3)cc(=O)c2c1 | 38%

Species: Homo sapiens
Test: Inhibition of P-gp in human LCC6MDR cells assessed as potentiation of paclitaxel-induced cytotoxicity by measuring fold reduction in paclitaxel IC50 at 1 uM after 5 days by MTS assay relative to paclitaxel alone
Assay type: cell-based
Details: not given

Row | SMILES | Ratio IC50
25 | O=c1cc(-c2ccccc2)oc2cc(OCCCc3cn(CCOCCOCCOc4ccc(-c5cc(=O)c6cc(F)ccc6o5)cc4)nn3)ccc12 | 16
26 | O=c1cc(-c2ccc(OCCOCCn3cc(CCCOc4ccc5c(=O)cc(-c6ccccc6)oc5c4)nn3)cc2)oc2ccccc12 | 19.1
27 | O=c1cc(-c2ccccc2)oc2cc(OCCOCc3cn(CCOCCOCCOc4ccc(-c5oc6ccccc6c(=O)c5OCc5ccccc5)cc4)nn3)ccc12 | 46.7
28 | Cc1ccc2oc(-c3ccc(OCCCCc4cn(CCOCCOCCOc5ccc(-c6cc(=O)c7cc(C)ccc7o6)cc5)nn4)cc3)cc(=O)c2c1 | 58.8
29 | O=c1cc(-c2ccccc2)oc2cc(OCCCc3cn(CCOCCOc4ccc5c(=O)cc(-c6ccccc6)oc5c4)nn3)ccc12 | 4
30 | Cc1ccc2oc(-c3ccc(OCCCCc4cn(CCOCCOCCOc5ccc(-c6cc(=O)c7cc(F)ccc7o6)cc5)nn4)cc3)cc(=O)c2c1 | 99.2
31 | O=c1cc(-c2ccc(OCCCc3cn(CCOCCOc4ccc(-c5cc(=O)c6ccccc6o5)cc4)nn3)cc2)oc2ccccc12 | 31.7
32 | Cc1ccc2oc(-c3ccc(OCCCCc4cn(CCOCCOc5ccc(-c6cc(=O)c7cc(F)ccc7o6)cc5)nn4)cc3)cc(=O)c2c1 | 99.2

Tested on: L929
Test: Cytotoxicity against mouse L929 cells assessed as reduction in cell survival after 5 days by MTS assay
Assay type: cell-based
Details: L929, 120 h

Row | SMILES | IC50
33 | O=c1cc(-c2ccccc2)oc2cc(OCCCc3cn(CCOCCOCCOc4ccc(-c5cc(=O)c6cc(F)ccc6o5)cc4)nn3)ccc12 | > 100 µM
34 | O=c1cc(-c2ccc(OCCOCCn3cc(CCCOc4ccc5c(=O)cc(-c6ccccc6)oc5c4)nn3)cc2)oc2ccccc12 | > 100 µM
35 | O=c1cc(-c2ccccc2)oc2cc(OCCOCc3cn(CCOCCOCCOc4ccc(-c5oc6ccccc6c(=O)c5OCc5ccccc5)cc4)nn3)ccc12 | > 100 µM
36 | Cc1ccc2oc(-c3ccc(OCCCCc4cn(CCOCCOCCOc5ccc(-c6cc(=O)c7cc(C)ccc7o6)cc5)nn4)cc3)cc(=O)c2c1 | > 50 µM
37 | O=c1cc(-c2ccccc2)oc2cc(OCCCc3cn(CCOCCOc4ccc5c(=O)cc(-c6ccccc6)oc5c4)nn3)ccc12 | > 100 µM
38 | Cc1ccc2oc(-c3ccc(OCCCCc4cn(CCOCCOCCOc5ccc(-c6cc(=O)c7cc(F)ccc7o6)cc5)nn4)cc3)cc(=O)c2c1 | > 100 µM
39 | O=c1cc(-c2ccc(OCCCc3cn(CCOCCOc4ccc(-c5cc(=O)c6ccccc6o5)cc4)nn3)cc2)oc2ccccc12 | 60 µM
40 | Cc1ccc2oc(-c3ccc(OCCCCc4cn(CCOCCOc5ccc(-c6cc(=O)c7cc(F)ccc7o6)cc5)nn4)cc3)cc(=O)c2c1 | > 100 µM

Target: T1, Multidrug resistance-associated protein 1
Test: Inhibition of MRP1 in human 2008/MRP1 cells assessed as potentiation of doxorubicin-induced cytotoxicity by measuring cell survival at 2 uM after 5 days by MTS assay relative to control
Assay type: cell-based
Details: 120 h
Procedure, shortened: as §1

Row | SMILES | Survival
41 | O=c1cc(-c2ccccc2)oc2cc(OCCCc3cn(CCOCCOCCOc4ccc(-c5cc(=O)c6cc(F)ccc6o5)cc4)nn3)ccc12 | 48%
42 | O=c1cc(-c2ccc(OCCOCCn3cc(CCCOc4ccc5c(=O)cc(-c6ccccc6)oc5c4)nn3)cc2)oc2ccccc12 | 23%
43 | O=c1cc(-c2ccccc2)oc2cc(OCCOCc3cn(CCOCCOCCOc4ccc(-c5oc6ccccc6c(=O)c5OCc5ccccc5)cc4)nn3)ccc12 | 45%
44 | Cc1ccc2oc(-c3ccc(OCCCCc4cn(CCOCCOCCOc5ccc(-c6cc(=O)c7cc(C)ccc7o6)cc5)nn4)cc3)cc(=O)c2c1 | 38%
45 | O=c1cc(-c2ccccc2)oc2cc(OCCCc3cn(CCOCCOc4ccc5c(=O)cc(-c6ccccc6)oc5c4)nn3)ccc12 | 45%
46 | Cc1ccc2oc(-c3ccc(OCCCCc4cn(CCOCCOCCOc5ccc(-c6cc(=O)c7cc(F)ccc7o6)cc5)nn4)cc3)cc(=O)c2c1 | 34%
47 | O=c1cc(-c2ccc(OCCCc3cn(CCOCCOc4ccc(-c5cc(=O)c6ccccc6o5)cc4)nn3)cc2)oc2ccccc12 | 29%
48 | Cc1ccc2oc(-c3ccc(OCCCCc4cn(CCOCCOc5ccc(-c6cc(=O)c7cc(F)ccc7o6)cc5)nn4)cc3)cc(=O)c2c1 | 30%
